Drawing on the RNAGym collection of RNA variant scans (doi:10.1126/science.aae0568), this text covers yeast fitness for 37 variants.

Fewer inactive variants are shown than the library holds. Bounds are passed on as bounds.

B1: tRNA (parent)
chain: GUUCCGUUGGCGUAAUGGUAACGCGUCUCCCUCCUAAGGAGAAGACUGCGGGUUCGAGUCCCGUACGGAACG

This data set covers variants of B1. Put plainly: yeast fitness relative to wild type (ratio to wild type); higher = fitter; tRNA-Arg(CCU), competitive growth, 37 C, YPD. A digest of the protocol: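 Changes in genotype frequencies gave Darwinian fitness relative to wild type. Frequencies were read by 100-nucleotide paired-end sequencing of gene amplicons before and after pooled Saccharomyces cerevisiae strains, carrying tRNA-Arg(CCU) gene variants at the native locus, were competed in YPD at 37°C for 24 hours in six replicates. A genotype was kept only with ≥ 100 starting reads, and estimates < 0.5 were set to 0.5.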
With GUUCCGUUGGCGUAAUGGUAACGCGUCGCCCUCCUAAGGAGAAGACUGCGGGUUCGAGUCCCGCACGGAACG, the yeast fitness worked out at 0.864.
Next, GUUCCGUUGGCGUAAUCGUAAGGAGUCUCCCUCCUAAGGAGAAGACUGCGGGUUCGAGUCCAGUACGGAACG: not above 0.5.
Consider GUUCCCUUGGCGUAUUGGUAACGCGUCUCCCUCCUAAGGAGAAGACUGCGGGUUCGAGUGCCGUAUGGAACG, for which the yeast fitness was not above 0.5.
Take GUUCCGUUGGCGUAAUGGUAACGCGGCUCCCUCCUACAGAGGACGCUGUGGGUUCGAGUCCCGUUCGGAACG: the yeast fitness is not above 0.5.
Next, GUUCCGUUGGCGGAAUGGAAACGCGUGUCCCUCCUAAGGAGAAGACUGCGGGUUCGAGUCCCGUACGGAACG: 0.626.
Consider GUUCCGCUGGCGUAAUGGUAACGCGUCUCCCUCCUAAGGAGAAGACUGCGGGUUCGAGUCCGGUACGGAACG, for which the yeast fitness stood at 0.61.
With GUUCCGUUGGCGUAAUGGUUACGCGUCUCCCUCCUAAGGAGAAGACUGCGGGUCCGAGUCCCGUACGGAACG the figure was 0.758; with GUUCCGUAGGUGUAAUGGUAACGCAUCUCCCUACUAAGGUGAAGACUGCGGGUUCGAGUCCCGUACGGAACG, not above 0.5.
As to GUUCCGUUGGAGUAAUGGUAAGGCGUCUCCCUCCUAAGGAGAAGACUGCGGGUUCGAGUCCCGUACGGAACG, the yeast fitness came out at 0.623.
With GUUCCGUUGGCGUAUUGGUAACGCGUCUUCCUUCUAAGGAGAAGACUGCGGGUUCGAGUCCCGUACGGAACG the figure was not above 0.5.
With GUUCCGUUGGCGUAUUGGUAACGAGUCUCCCUCGUAAGUAGAAGACUGCGGGUUCGAGUCCCGUGCGGAACG the figure was 0.651; with GUUCCGUUGGCGUAAUGGUAACGCGUCUCCUUCCUAAGGAGACGACUGCGGGUCCGAGUCCCGUACGGAACG, 0.596.
With GUUCCGUUGGCGUAAUGGUAACGCGUUUCCCUCCUAAGGAGAAGACUGCGGGUUAGAGUCCCGUACGGCACG the figure was 0.573; with GUUCCGUUGGCGUAAUGGUAGCGCGUCUCCCUCCUGACGAGAAGACUGCAGGUUCGAGUCCCGUACGGAACG, not above 0.5.
GUUGCGUUGGCGUAAUGGUAACGCGUCUACCUCCUAAGGAGAAGACUGCGGGUUCGAGUCCCGUACGGAACG: the yeast fitness was 0.757.
Consider GUUCCGUUGGCGUAAUGGUGACGCGUCCCCCUCCUAAGGAGAAGACUGCGGGUUCGAGUCCAGUACGGAACG, for which the yeast fitness was not above 0.5.
Next, GUUCCGGUGGCGUAAUGGUAACGCGUGUCCCUCCUAAGCAGAAGACCGGGGGUUCGGGUCCCGUACGGAACG: not above 0.5.
As for GUUCCGUUGGCGUAAUGGUAACGCGUCUCCCUCAUAAGGAGAAGACUGCAGGUUCGAGUCCCGUACGGAACG, the yeast fitness was 0.742.
As to GUUCCGUUGGCGUAAUGGUAACGCGUCUCCCACCUAAGGAGAAGACUGCGGGUUCGAGUCCCGUACAGAACG, the yeast fitness came to 0.766.
With GUUCCGUUGGCGUAAUGCUAACGCGUCUCCCUCCUAAGGAGAAGACUGCGGGUUCGAGUCCCGUACGCAACG the figure was 0.556; with GUUCCGUUGGCGUAAUGGUAACGCGUCUCCCUCGUAAGGAGCAGACUGCGGGUUCGAGUCCGGUACGGAACG, 0.631; with GUUCCGUUGGCGUAAUGGUAACGCGUCUCCCUCCUAAGGAGACCACUGCGGGUUGGAGUCCUGUAUGGAACG, not above 0.5.
Next, GUUCCGUUGGCGUCAUGGUAACGAGUCUCCCUCCUAAGGAGAAGACUGCGGGUUCGAGUCACGUACGGAACG: not above 0.5; GUUCCGUUGGCGUAAUGGUAAGGAGUUUCCCUCCUAAGGAGAAGACUGCGGGUUCGAGACCCGUACGGAACG: not above 0.5.
With GUUGCGUUGGCGUAAAGGUACCGGGUCUCCCUCCUAUGGAGAAGACUGCGGGUUUGAGUCCCGUACGGAACG the figure was not above 0.5; with GUUCCGUUGGCGUUAUGGUAACGCGUCUCCCUCCUAAGGAGAAGACUGCGGGUUCGAGUGCCGUACGGACCG, not above 0.5; with GUUCCGUUGGCGUAAUGGUAACGCGUCUCCCUCCUAAGGACAAGACUGCGGGUUCGAGUCCCCUUCGGAACG, not above 0.5.
Regarding GUUCCGUUGGCGUAAUGGUAACGUGUCUCCCUCCUAAGGAGAAAACUGCGGGUUCGAGUUCAGUACGGAACG, the yeast fitness was not above 0.5.
Next, GUUCUGUUGGAGUAAUGGUAACGCGUCUCCCUCCUAAGGAGAAGACUGCGGGUUCGAGUCCCGUAGGGAACG: 0.613.
As for GUUCCGAUGGCGUAAUGGUAACGCGUCUCCCUCCUAAGGAGGAGACUGCGGGUUGGCGUCCCGUACGGAACG, the yeast fitness was not above 0.5.
Next, GUUCCGUUGGCGUAAUGGUAACGCGUAUCCCUCCUAAGAAGCAGACUCCGGGUUCGAGUUCCGUACGGAACG: not above 0.5; GUGCCGUUGGCGUAACGGUAACGCGUCUCCCUCCUAAGCAGAAGCCUGGGGGUUCGAGUCCGGUACGGAACG: not above 0.5; GUUCCGUUGGCGUAAUGGUAACGCGUCUCCCUCCUAAGGAGAAGACUGCGGGUUCGAAUCCCGUACCGAACG: 0.988.
With GUUCAGUUGGAGUAAUGGUAACGCGUCUCCCUCCUAAGGAGAAGACUGCGGGUUCGAGUCCCGUACGGAACG the figure was 0.592.
Next, GUUCCGUUGGCGUAGUGAUAACGCGUCUCCCUCCUAAGGAGAAGACUGCGGGUACGAGUCCCGUACGGAACG: not above 0.5; GUUCCGUUGGCGUAAUGGUAAGGCCUCUCCCUCCUAGGGAGAAGACUGCGGGUUCGAGUCCCGUACGGAACG: not above 0.5; GUUCCGUUGCCGUAAUGGUAACGCGUCUCCCUCGUAAGGAGAAGACUGCGGGUUCGAGUCCCAUACGGUCCG: not above 0.5.
